Assay results from different studies.
UGT1A6: UDP-glucuronosyltransferase 1A6 (UGT1A6, Homo sapiens, UniProt P19224)
CYP2B6: Cytochrome P450 2B6 (CYP2B6, Homo sapiens, UniProt P20813)

Structure (SMILES) | tested on | assay | test system | conditions | endpoint | value
OC(Cn1cncn1)(Cn1cncn1)c1ccc(F)cc1F | – | haemolysis | human | 8 µg/mL, 1 h | haemolysis | 4.52%
CCCCCCCCCCCCCCCCOP(=O)([O-])OCC[N+](C)(C)C | HeLa | cell growth or viability, XTT | – | 72 h | IC50 | 6.5 µM
Oc1ccc(Cl)cc1C=NNc1nc(-c2ccc(F)cc2)cs1 | – | haemolysis | human | 50 µM, 30 min, pH 7.4 | haemolysis | 21.2%
CCOP(=O)(OCC)[C@@H]1C[C@@H](n2cc(Cn3cc(C)c(=O)[nH]c3=O)nn2)ON1C (racemic) | HEL | cell growth or viability | – | 72 h | CC50 | > 100 µM
Fc1ccc(-c2csc(NN=Cc3ccc(C(F)(F)F)cc3)n2)cc1 | – | haemolysis | human | 100 µM, 30 min, pH 7.4 | haemolysis | 41%
C[C@H](O)c1cc(C(=O)N[C@@H](C)Cn2ccc(-c3ccc(C#N)c(Cl)c3)n2)n[nH]1 | UGT1A6 | enzyme activity, inhibitor | human, liver microsomes | – | IC50 | > 100 µM
CCOP(=O)(OCC)[C@@H]1C[C@H](n2cc(Cn3ccc(=O)[nH]c3=O)nn2)ON1C (racemic) | HeLa | cell growth or viability | – | 72 h | CC50 | > 250 µM
Cc1ccc(C(=O)N2CCOC[C@H]2Cc2cccc(-n3nccn3)c2)c(-n2nccn2)c1 | CYP2B6 | enzyme activity, inhibitor | human, liver microsomes | 100 µM | inhibition | 44%
Cc1cccc(F)c1N1CCC(N2Cc3cn(CC(C)(F)F)nc3N(Cc3ccccc3C(F)(F)F)C2=O)CC1 | CYP2B6 | enzyme activity, inhibitor | human, liver microsomes | – | IC50 | > 10 µM
CCc1ccc(-n2cc(CN3CCN(C(=O)c4c(C)nc5ccc(Cl)cn45)CC3)nn2)cc1 | HeLa | cell growth or viability, resazurin | – | – | CC50 | 58.1 µM
CCOP(=O)(OCC)[C@@H]1C[C@H](n2cc(-c3ccccc3)nn2)ON1C | HeLa | cell growth or viability | – | 72 h | CC50 | > 250 µM
Fc1ccc(-c2csc(NN=Cc3cccs3)n2)cc1 | – | haemolysis | human | 50 µM, 30 min, pH 7.4 | haemolysis | 32.4%
Cc1nc2ccc(Cl)cn2c1C(=O)N1CCN(Cc2cn(-c3ccc(C(F)(F)F)cc3)nn2)CC1 | HeLa | cell growth or viability, resazurin | – | – | CC50 | > 100 µM
C[C@@H]1[C@H](O)[C@@H](C)/C=C/C=C/C=C/C=C/C=C/C=C/C=C/[C@H](O[C@@H]2O[C@H](C)[C@@H](O)[C@H](N)[C@@H]2O)C[C@@H]2O[C@](O)(C[C@@H](O)C[C@@H](O)[C@H](O)CC[C@@H](O)C[C@@H](O)CC(=O)O[C@H]1C)C[C@H](O)[C@H]2C(=O)O | – | haemolysis | human | 0.5 µg/mL, 1 h | haemolysis | 3.73%
Fc1ccc(-c2csc(NN=Cc3cccc(C(F)(F)F)c3)n2)cc1 | – | haemolysis | human | 50 µM, 30 min, pH 7.4 | haemolysis | 30.7%
CCOP(=O)(OCC)[C@@H]1C[C@H](n2cc(Cn3ccc(NC(C)=O)nc3=O)nn2)ON1C (racemic) | HEL | cell growth or viability | – | 72 h | CC50 | > 100 µM
CCc1ccc(-n2cc(CN3CCN(C(=O)c4c(C)nc5cc(C)ccn45)CC3)nn2)cc1 | HeLa | cell growth or viability, resazurin | – | – | CC50 | > 100 µM
CC(=NNc1nc(-c2ccc(F)cc2)cs1)c1cccc(Br)c1 | – | haemolysis | human | 10 µM, 30 min, pH 7.4 | haemolysis | 0%
CCCc1cn(CCN2CCN(C(=O)c3c(C)nc4ccc(Cl)cn34)CC2)nn1 | HeLa | cell growth or viability, resazurin | – | – | CC50 | > 100 µM
CCOc1ccccc1C=NNc1nc(-c2ccc(F)cc2)cs1 | – | haemolysis | human | 10 µM, 30 min, pH 7.4 | haemolysis | 0%
Cc1ccn2c(C(=O)N3CCN(Cc4cn(-c5ccc(C(F)(F)F)cc5)nn4)CC3)c(C)nc2c1 | HeLa | cell growth or viability, resazurin | – | – | CC50 | > 100 µM
CCc1cc(/C(C)=N/OCc2ccc(C3CCCCC3)c(C(F)(F)F)c2)ccc1CN1CC(C(=O)O)C1 | CYP2B6 | enzyme activity, inhibitor | human, liver microsomes | 100 µM, 20 min | inhibition | 21%
Cc1nc2ccc(Cl)cn2c1C(=O)N1CCN(CCn2cc(-c3ccc(C(C)(C)C)cc3)nn2)CC1 | HeLa | cell growth or viability, resazurin | – | – | CC50 | > 100 µM
Oc1c(Br)cc(Cl)c2cccnc12 | – | – | Sprague-Dawley rat, plasma | oral, 20 mg/kg | CL/F | 85 mL/min/kg
CCOP(=O)(OCC)[C@@H]1C[C@H](n2cc(Cn3cnc4c(N)ncnc43)nn2)ON1C (relative stereo) | HEL | cell growth or viability | – | 72 h | CC50 | > 100 µM
Cc1ccn2c(C(=O)N3CCN(Cc4cn(-c5ccc([N+](=O)[O-])cc5)nn4)CC3)c(C)nc2c1 | HeLa | cell growth or viability, resazurin | – | – | CC50 | > 100 µM
Fc1ccc(-c2csc(NN=Cc3ccc[nH]3)n2)cc1 | – | haemolysis | human | 50 µM, 30 min, pH 7.4 | haemolysis | 26.3%
CCCc1cn(CCN2CCN(C(=O)c3c(C)nc4cc(C)ccn34)CC2)nn1 | HeLa | cell growth or viability, resazurin | – | – | CC50 | > 100 µM
Fc1ccc(-c2csc(NN=Cc3ccccc3C(F)(F)F)n2)cc1 | – | haemolysis | human | 100 µM, 30 min, pH 7.4 | haemolysis | 45.7%
CN(CCC(=O)O)C(=O)c1ccc2c(c1)CC[C@@H]1[C@@H]2CC[C@]2(C)C(c3cncc(F)c3)=CC[C@@H]12 | UGT1A6 | enzyme activity, inhibitor | – | – | IC50 | > 30 µM
